# The list is not random: actives were taken first. Their share in the collection is about 3.7%.
# PKD1 inh: blocks activity of human protein kinase D1 | PKD1 kinase fluorescence polarization assay | inhibition, % (test concentration not listed) | actives 0.056% (n = 200,000) | AID 797; in the data active = inhibition above about 50%
# ROMK primary: modulates human ROMK potassium channel activity | B-score at 10 µM | AID 1918 | P48048 | actives 2% (n = 130,000) | Tet-inducible ROMK, thallium flux fluorescence; actives lie on both sides;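 active = signal ratio slope over the read window, or its plate-corrected B-score, at least 3 SD from the plate mean, either direction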;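 note: B-score of the F/F0 ratio slope over 7 to 12 s after thallium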
# Target sequence (P48048 whole entry, looked up): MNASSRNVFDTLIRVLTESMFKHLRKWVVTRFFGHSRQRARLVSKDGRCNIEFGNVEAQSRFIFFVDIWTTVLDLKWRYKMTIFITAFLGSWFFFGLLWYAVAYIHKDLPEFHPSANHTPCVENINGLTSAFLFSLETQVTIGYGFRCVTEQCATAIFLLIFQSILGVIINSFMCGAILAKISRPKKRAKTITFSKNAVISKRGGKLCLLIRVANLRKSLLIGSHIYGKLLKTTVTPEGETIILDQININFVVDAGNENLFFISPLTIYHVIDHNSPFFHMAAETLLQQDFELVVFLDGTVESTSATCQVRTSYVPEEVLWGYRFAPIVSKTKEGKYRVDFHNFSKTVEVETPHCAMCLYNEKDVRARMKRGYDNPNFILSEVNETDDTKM
# Arbovirus anti: blocks arbovirus infection | arbovirus infection cell-based antiviral screen | inhibition, % at 10 µM | actives 0.37% (n = 200,000); in the data active = inhibition above about 30%
# Mdm2 ligase inh: Mdm2 E3 ligase (human) inhibition; cell-based MDM2 ubiquitination luciferase reporter, 2 h; 0 = plate control, 100 = twice control, blank-subtracted; actives 0.11% (n = 210,000); Q00987; signal enhancement, % at 5 µM; AID 1230;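 active = signal enhancement of 30% or more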;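 note: luminescence tracks abundance of the self-degrading MDM2-luciferase fusion protein; higher signal means inhibition of MDM2 E3 ligase activity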
#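 Assay system: stable mammalian line carrying autodegrading MDM2–luciferase fusion reporter; amount: 2000 cells seeded into each well; buffer or medium: DMEM; benchmarks: plate control and blank wells; signal: luciferase luminescence; timing: 2 h compound exposure at 37 °C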
# Calpain2 inh: inhibitors of pig calpain II. inhibition, % at 16 µM. purified calpain II, fluorogenic peptide substrate, 30 min. actives 0.37% (n = 220,000);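 active = inhibition above about 50%, limit read from the data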
# KCC2 mod: modulates chloride dependent transport by human KCC2; KCC2 cells, thallium flux FluoZin-2 fluorescence; Q9H2X9; B-score of Tl+ flux slope (higher = more flux/activation; lower = inhibition) at 10 µM; AID 1456; actives 2.2% (n = 190,000);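 active = thallium flux slope and its plate-corrected score both differing from the plate sample mean at a set confidence after two filtering rounds, in either direction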;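 note: slope of fluorescence scaled to starting intensity during 10 to 20 s after thallium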
# ROMK hit retest: retested hit modulating human ROMK potassium channel; shares compounds with ROMK primary; ROMK thallium flux, fluorescence ratio; stronger effect = lower value; normalized thallium flux (F/F0 slope) at 10 µM; actives 54% (n = 3,000);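 active = Flux at 10 µM at least 3 SD below or above vehicle control mean in one or both replicates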
# * marks the source's active call; other numbers are inactive results; i = inactive; x = no result given.
SMILES,PKD1 inh,ROMK primary,Arbovirus anti,Mdm2 ligase inh,Calpain2 inh,KCC2 mod,ROMK hit retest
COc1ccc(C(=O)Cn2nnc(-c3ccccc3NC(=O)C(F)(F)F)n2)cc1,-2.9,1.99*,-6.9,-17.7,28.0,-0.0834,0.0734
O=C(OCC#CCSc1nnc(-c2ccccc2)o1)c1cccs1,-1.6,-2.57,4.0,-6.4,5.5,0.473,0.0583*
CCOC(=O)C(Cc1ccc(OC)c([N+](=O)[O-])c1)NC(=O)CCC(=O)Nc1ccc(OC)cc1 (stereo unspecified),-5.0,0.00985,1.3,-7.0,1.6,x,x
Cc1ccc(CNC(=O)Cn2ccc3ccccc3c2=O)o1,3.9,x,-2.9,-7.7,-42.1,0.861,0.0733
CCC1(CC)NC(=O)N(CC(=O)N2N=C(c3ccc(Cl)cc3)CC2c2ccco2)C1=O (stereo unspecified),-3.7,0.126,3.2,-25.7,-29.7,0.521,x
O=[N+]([O-])c1ccc(C2(O)CN(c3ccccc3)C3=[N+]2CCS3)cc1 (stereo unspecified),0.9,-0.686,11.1,-5.7,23.3,0.642,x
COc1cccc(/C=N/n2c(N)nc3ccccc32)c1OC,9.6,6.6*,2.0,-11.7,-9.3,0.0305,0.11*
CCOCC(=O)N1CCC(Cc2ccccc2)CC1,-3.0,0.785,-3.6,-4.8,17.7,-0.976,x
CCN(CC)S(=O)(=O)c1ccc(N2CCCC2)c(NS(=O)(=O)c2ccc(F)cc2)c1,-6.4,-2.26,6.5,-5.6,21.8,0.423,x
Cc1onc(-c2c(F)cccc2Cl)c1C(=O)NC(=S)NC1CCSC1=O (stereo unspecified),-8.8,x,1.8,7.0,2.6,0.285,x
CSc1nc(Sc2ccccc2Cl)c2ccccc2n1,3.4,x,-13.1,-12.2,-17.1,x,x
CCN(Cc1ccncc1)Cc1cn[nH]c1-c1cc(OC)c(OC)c(OC)c1,6.5,0.0201,4.8,-8.6,-36.5,x,x
COC(=O)c1c(O)cc(C(C)(C)C)n(-c2ccc(F)cc2)c1=O,-9.5,0.178,12.4,-3.4,-3.0,1.45,x
COc1ccc([N+](=O)[O-])cc1C1NN=C(c2ccccc2O)S1 (stereo unspecified),-5.5,x,-1.5,-1.8,-3.5,-0.135,x
Cc1ccc(-n2nnc3c(=O)n(CC(=O)OCc4ccccc4)cnc32)cc1,-0.5,x,5.1,-13.4,-29.9,-1.23,x
COc1ccc(N(Cc2cc3cccc(C)c3[nH]c2=O)C(=O)C2CCCO2)cc1 (stereo unspecified),x,-0.745,x,-4.5,13.7,-0.296,x
NC(=O)c1ccc(NC(=O)COC(=O)c2ccccc2Nc2ccccc2)cc1,-9.5,0.832,3.2,-10.5,-17.4,0.165,x
O=C/C(=C\Nc1ccc(S(=O)(=O)CCO)cc1)c1nc2cc(Cl)ccc2o1,3.5,0.426,12.1,-9.1,-88.8,-0.126,x
COc1ccccc1-n1cc(C(=O)NCC(=O)NCc2ccc(F)cc2)c2ccccc2c1=O,-1.2,3.11*,1.4,-27.5,-37.9,x,0.0849
O=C(/C=C\c1cccs1)c1c(O)ccc2ccc(=O)oc12,-6.1,-5.02*,-4.3,-5.7,-55.9,-2.13,0.0496*
CNC(=S)N/N=C/c1ccccc1Cl,-1.0,-0.674,-14.2,x,13.2,2.13,x
C/C(CC(=O)NC1CCCCC1)=N\NC(=O)Cc1ccc(-c2ccccc2)cc1,-2.8,-0.503,-6.4,-6.2,-12.1,-0.489,x
CC(=NCc1cccc(Cl)c1)c1nc(-c2ccco2)oc1O,-18.7,-1.23,-40.2,-15.7,18.4,-0.858,x
COC(=O)CSc1nc(C)cc(C(F)(F)F)c1C#N,2.6,x,-8.8,-9.4,5.7,0.206,0.0733
COc1ccc(N2CCN(CC(O)COCCOc3ccc(Br)cc3)CC2)cc1 (stereo unspecified),-9.0,-2.39*,-15.2,-13.6,-2.7,-0.657,0.0578*
SMILES,PKD1 inh,ROMK primary,Arbovirus anti,Mdm2 ligase inh,Calpain2 inh,KCC2 mod,ROMK hit retest
Cc1cc(Cl)c(S(=O)(=O)Nc2ccc3c(c2)OCCO3)cc1OCC(=O)NC1CCCCC1,11.1,-3.16*,-0.6,-13.9,-45.1,-0.064,0.0664*
CC(=O)Nc1ccc(S(=O)(=O)NCCC(=O)NCCc2ccc(F)cc2)cc1,-5.2,x,-1.2,-5.8,-7.1,-0.568,0.0811
CCOc1ccc(NC(=O)C2CC(=O)OC2c2ccccc2)cc1 (stereo unspecified),-1.4,-1.27,4.7,-5.0,-22.8,-0.0973,x
O=C(Cc1cccc2ccccc12)N1CCN(c2ncccn2)CC1,-0.9,-1.48,-1.3,-0.6,-20.9,-1.06,x
O=[N+]([O-])c1cc(-c2ncccn2)c([N+](=O)[O-])s1,4.8,-1.2,-34.4,3.9,2.7,-3.13,0.0605*
O=c1c(/C=N/Nc2ccccc2)c(Sc2nnnn2-c2ccccc2)nc2ccccn12,10.5,-3.68*,-32.9,-14.1,-2.5,-0.0686,0.0401*
COc1cc(C(=O)NNC(=S)Nc2ccc(S(N)(=O)=O)cc2)cc(OC)c1OC,-4.3,-0.49,-0.3,-18.4,27.0,0.877,x
Cc1ccc(NC(=O)CSc2ncnc3ccccc23)cc1S(=O)(=O)N1CCCCC1,7.4,-0.994,7.7,-4.4,8.8,-3.58,x
Cc1cccc(NC(=O)Cn2c(=O)n(CCc3c[nH]c4ccccc34)c(=O)c3cccnc32)c1,-9.9,0.971,-4.7,x,-67.2,-1.04,x
Cc1ccccc1OCCc1c(C)[nH]c(=S)[nH]c1=O,-4.4,1.72*,-5.1,-3.0,27.3,0.207,0.0853
Cc1ccc(OCc2nnc(SCC(=O)C(C)(C)C)n2Cc2ccco2)cc1,5.8,-3.59*,0.9,3.2,-4.9,x,0.0746
Cc1cccc(C(=O)N2CCC(=O)N(C(COCc3ccc(Cl)cc3)Cc3ccccc3)CC2)c1 (stereo unspecified),-11.2,-3.53*,-24.4,x,23.9,-0.461,0.0479*
COc1cc(C)c(Cl)c(C)c1S(=O)(=O)NC1CC(C)(C)NC(C)(C)C1,5.7,-2.63*,-7.2,-17.6,23.7,-0.0719,0.0534*
COc1cccc(-c2cc(C(=O)Nc3cccnc3)no2)c1,-6.0,5.87*,-9.9,2.9,-2.4,x,0.0888
CC(C)(C)NC(=O)COC(=O)c1snc(C(=O)NC2CCCCC2)c1N,-7.1,-3.8*,0.6,-12.8,-259.3,-0.781,0.0716
COc1cc(/C=C(/C(=O)c2cccs2)c2nc3ccccc3[nH]2)ccc1O,-6.4,x,-31.6,-3.0,15.7,-1.31,0.0553*
CCCCNc1nc(N(C)c2ccccc2)nc(-n2ccnc2)n1,-3.0,1.17,-21.8,-20.8,23.7,-0.0275,x
COc1ccc(N2CCN(CC(O)COc3ccc4c(c3)CCC4)CC2)cc1 (stereo unspecified),-4.3,-4.52*,3.4,-4.6,18.5,x,0.0613*
Cc1cccc(NC(=S)NNC(=O)c2ccc(O)cc2O)c1C,-1.1,0.731,8.0,-5.2,-24.1,0.203,x
O=c1cc(-c2cccc(F)c2)[nH]c2ccccc12,-17.9,3.66,-16.5,x,-2.5,0.0258,x
